Data set [1] is described as follows: melting temperature; fluorescence melt of hairpins on a sequencing array, two-state fit, raised by 9.35 °C to match UV melts. The following applies: sodium 0.088 M. The gist of the method:
(§1)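 In 50 mM Na-HEPES pH 8.0 containing 25 mM NaCl, hairpins from the library on a sequenced MiSeq flow cell were imaged for Cy3 fluorescence at 2.5 °C steps up to 60 °C, with Cy3 and quencher oligos annealed. After normalisation to pre-quench Cy3 and to control constructs, two-state fits with bootstrapping gave melting temperature and folding enthalpy. Four replicates were combined by inverse-variance weighting, and fitted temperatures were shifted up by 9.35 °C to match UV melts.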

Data set [2] is described as follows: folding enthalpy; higher = less favourable; fluorescence melt of hairpins on a sequencing array, two-state fit. The following applies: sodium 0.088 M. The procedure, abridged:
as §1

As for GAGGGAGAAATCCCTC ((((((....)))))), in data set [1], the Tm amounted to 53.8 °C. For the same sequence, the folding enthalpy in data set [2] was -36 kcal/mol.

For GAGGGCGAAAGCCACCTC ((((((....)))..))), the Tm in data set [1] was 38.1 °C. Further, the folding enthalpy in data set [2] was -11 kcal/mol.

Consider GAGGGCGAAAGCCGGCTC ((((((....)))..))), for which the Tm in data set [1] was 51 °C. In data set [2], the folding enthalpy was -12.1 kcal/mol.

For GAGGGCGGAAACACCCTC (((((.(....).))))), the Tm in data set [1] amounted to 49.6 °C. Besides, the folding enthalpy in data set [2] was -33.7 kcal/mol.

With GAGGGGACGAAAGTCCTC (((..(((....)))))), the Tm in data set [1] was 41.2 °C. Besides, in data set [2], the folding enthalpy was -8.85 kcal/mol.

Turning to GAGGGGCCGAAAGGCCTC (((..(((....)))))), the Tm in data set [1] amounted to 46.4 °C. The folding enthalpy in data set [2] was -7.41 kcal/mol.

On to GAGGGGGGAAACCTCCTC ((((.((....)).)))), for which the Tm in data set [1] was 51.4 °C. Besides, the folding enthalpy in data set [2] was -33.7 kcal/mol.

Consider GAGGGTCCGAAAGGACTC (((..(((....)))))), for which the Tm in data set [1] is 41.3 °C. Also, the folding enthalpy in data set [2] was -9.51 kcal/mol.

On to GAGGGTGGAAACGCCTTC ((.((.(....).)).)), for which the Tm in data set [1] came to 34.1 °C. Further, the folding enthalpy in data set [2] was -25.7 kcal/mol.

For GAGGGTGGAAACGCTCTC (((.(.(....).).))), the Tm in data set [1] was 49.4 °C. Also, in data set [2], the folding enthalpy was -20.3 kcal/mol.

In the case of GAGGTACGAAAGTAACTC (((.(((....))).))), the Tm in data set [1] was 54.1 °C. Moreover, in data set [2], the folding enthalpy was -38.6 kcal/mol.

As to GAGGTAGGAAACTGCCTC ((((.((....)).)))), the Tm in data set [1] is 49.9 °C. In addition, the folding enthalpy in data set [2] was -37.1 kcal/mol.

For the sequence GAGGTCCGAAAGGAACTC (((.(((....))).))), the Tm in data set [1] amounted to 61.5 °C. The folding enthalpy in data set [2] was -40.6 kcal/mol.

With GAGGTCGGAAACAACCTC (((((.(....).))))), the Tm in data set [1] came out at 41.2 °C. Further, in data set [2], the folding enthalpy is -28.8 kcal/mol.

GAGGTCGGAAACGGTCTC (((..((....))..))): the Tm in data set [1] came out at 39.6 °C. Further, the folding enthalpy in data set [2] was -23.4 kcal/mol.

Consider GAGGTGCGAAAGCAACTC (((.(((....))).))), for which the Tm in data set [1] was 66.5 °C. Besides, the folding enthalpy in data set [2] is -26.2 kcal/mol.

In the case of GAGGTTGAAAAACCTC ((((((....)))))), the Tm in data set [1] amounted to 58.2 °C. Moreover, the folding enthalpy in data set [2] was -32.6 kcal/mol.

On to GAGGTTGGAAACAACCTC (((((((....))))))), for which the Tm in data set [1] came to 65.8 °C. In data set [2], the folding enthalpy is -43.3 kcal/mol.

On to GAGGTTGGAAACAGCCTC ((((.((....)).)))), for which the Tm in data set [1] is 50.1 °C. In addition, the folding enthalpy in data set [2] is -32.4 kcal/mol.

As for GAGGTTGGAAACAGCTTC ((.(.((....)).).)), in data set [1], the Tm was 39.9 °C. Also, the folding enthalpy in data set [2] was -36 kcal/mol.

For the sequence GAGGTTGGAAACGATCTC (((.(.(....).).))), the Tm in data set [1] was 29.5 °C. Further, the folding enthalpy in data set [2] was -17.3 kcal/mol.

On to GAGTAACGAAAGTTCTC (((.(((....)))))), for which the Tm in data set [1] was found to be 37.1 °C. The folding enthalpy in data set [2] is -21.9 kcal/mol.

Turning to GAGTACCGAAAGGTCCTC (((.(((....))).))), the Tm in data set [1] was determined as 45.3 °C. In addition, in data set [2], the folding enthalpy is -25.2 kcal/mol.

Take GAGTACCGAAAGGTCTC (((.(((....)))))): the Tm in data set [1] was 48.7 °C. Moreover, the folding enthalpy in data set [2] was -21.6 kcal/mol.

For the sequence GAGTACGAAAGTAGCCTC ((((((....)))..))), the Tm in data set [1] is 27.3 °C. Moreover, the folding enthalpy in data set [2] is -11.8 kcal/mol.

Regarding GAGTACGAAAGTAGCTC ((((((....))).))), the Tm in data set [1] was 37.5 °C. In addition, the folding enthalpy in data set [2] is -23.3 kcal/mol.

As for GAGTACGGAAACGTACTC (((((((....))))))), the Tm in data set [1] worked out at 64 °C. For the same sequence, the folding enthalpy in data set [2] was -42.5 kcal/mol.

For the sequence GAGTAGAAATACTC (((((....))))), the Tm in data set [1] amounted to 36.5 °C. For the same sequence, in data set [2], the folding enthalpy was -16.7 kcal/mol.

On to GAGTAGACGAAAGTCCTC (((..(((....)))))), for which the Tm in data set [1] is 32.8 °C. Further, the folding enthalpy in data set [2] was -14.1 kcal/mol.

For the sequence GAGTAGCCGAAAGGCCTC (((..(((....)))))), in data set [1], the Tm came to 38.4 °C. Further, the folding enthalpy in data set [2] is -10.7 kcal/mol.

As to GAGTAGCGAAAGCTCCTC (((.(((....))).))), in data set [1], the Tm was 39.5 °C. Further, the folding enthalpy in data set [2] is -20 kcal/mol.

With GAGTAGCGAAAGCTCTC (((.(((....)))))), the Tm in data set [1] was determined as 46.2 °C. Also, in data set [2], the folding enthalpy was -17.8 kcal/mol.

Regarding GAGTAGGGAAACCTACCC (.(((((....))))).), the Tm in data set [1] was found to be 35.1 °C. The folding enthalpy in data set [2] was -15.4 kcal/mol.

Take GAGTAGGGAAACCTATTC ((.((((....)))).)): in data set [1], the Tm amounted to 32.5 °C. Moreover, in data set [2], the folding enthalpy was -25.5 kcal/mol.

GAGTATGAAAATACTC ((((((....)))))): the Tm in data set [1] stood at 50.3 °C. Further, the folding enthalpy in data set [2] was -36.5 kcal/mol.

Take GAGTCAGGAAACTGGCTC (((.(((....))).))): the Tm in data set [1] turned out to be 54.1 °C. For the same sequence, in data set [2], the folding enthalpy is -43.1 kcal/mol.

These data come from the array DNA melting data of Ke et al. (doi:10.1101/2024.01.08.574731).
